The source made the active and inactive calls. The calls are words filed in the database; no cut-off is given here.
Experiments:
[1] = system: Ovis aries; experiment: Antibody stimulation by serum hemagglutininin titer over the titer for the infected placebo-treated control in sheep red blood cells at 50 mg/Kg of dose; value is 128/16; assay type: functional
[2] = system: Mus musculus; experiment: Percent reduction in spleen weight in mice as compared to infected untreated controls at 100 mg/kg; assay type: functional
Procedure, shortened: (§1)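 In BALB/c mice infected ip with Rauscher leukemia virus (same-sex, ≥18 g), compound was given orally in 0.2% Noble agar/saline on days 6, 7 and 8 at 25–200 mg/kg. Animals were weighed on day 14. Spleen weight is expressed as percent reduction versus infected placebo-treated controls, and ≥50% reduction counts as active.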

[3] = system: Mus musculus; experiment: Efficacy against a lethal virus challenge with an interferon sensitive virus, columbia SK was evaluated 14 days postinfection (oral dosing) as number of mice survived out of 15 tested; assay type: functional
[4] = system: Mus musculus; experiment: Percent reduction in spleen weight in mice as compared to infected untreated controls at 200 mg/kg; assay type: functional; procedure, shortened: as §1
[5] = system: Ovis aries; experiment: Antibody stimulation by serum hemagglutininin titer over the titer for the infected placebo-treated control in sheep red blood cells at 200 mg/Kg of dose; value is 32/16; assay type: functional
[6] = system: Mus musculus; experiment: Efficacy against a lethal virus challenge with an interferon sensitive virus, columbia SK was evaluated 14 days postinfection (oral dosing) as number of mice survived out of 15 tested; NT = Not tested; assay type: functional
[7] = system: Ovis aries; experiment: Antibody stimulation by serum hemagglutininin titer over the titer for the infected placebo-treated control in sheep red blood cells at 25 mg/Kg of dose; value is 16/16; assay type: functional
[8] = system: Ovis aries; experiment: Antibody stimulation by serum hemagglutininin titer over the titer for the infected placebo-treated control in sheep red blood cells at 100 mg/Kg of dose; value is 64/16; assay type: functional
[9] = system: Mus musculus; experiment: Percent reduction in spleen weight in mice as compared to infected untreated controls at 50 mg/kg; assay type: functional; procedure, shortened: as §1
[10] = system: Ovis aries; experiment: Antibody stimulation by serum hemagglutininin titer over the titer for the infected placebo-treated control in sheep red blood cells at 25 mg/Kg of dose; value is 128/16; assay type: functional
[11] = system: Ovis aries; experiment: Antibody stimulation by serum hemagglutininin titer over the titer for the infected placebo-treated control in sheep red blood cells at 50 mg/Kg of dose; value is 64/16; assay type: functional
[12] = system: Ovis aries; experiment: Antibody stimulation by serum hemagglutininin titer over the titer for the infected placebo-treated control in sheep red blood cells at 50 mg/Kg of dose; value is 1024/32; assay type: functional
[13] = system: Mus musculus; experiment: Percent reduction in spleen weight in mice as compared to infected untreated controls at 25 mg/kg; assay type: functional
Procedure, shortened: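 BALB/c mice of the same sex, weighing at least 18 g and within a 3 g range, were inoculated ip with Rauscher leukemia virus as a 20% (w/v) spleen extract, five per group. Compound in 0.2% Noble agar/saline was given orally on days 6, 7 and 8, with SRBC ip on day 7. Mice were weighed on day 14, and percent spleen-weight reduction was taken versus infected placebo-treated controls.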

[14] = system: Ovis aries; experiment: Antibody stimulation by serum hemagglutininin titer over the titer for the infected placebo-treated control in sheep red blood cells at 25 mg/Kg of dose; value is 256/64; assay type: functional
[15] = system: Ovis aries; experiment: Antibody stimulation by serum hemagglutininin titer over the titer for the infected placebo-treated control in sheep red blood cells at 25 mg/Kg of dose; value is 32/16; assay type: functional
[16] = system: Mus musculus; experiment: Efficacy against a lethal virus challenge with an interferon sensitive virus, columbia SK was evaluated 14 days postinfection (oral dosing) as number of mice survived out of 20 tested; assay type: functional
[17] = species: Ovis aries; experiment: Antibody stimulation by serum hemagglutininin titer over the titer for the infected placebo-treated control in sheep red blood cells; NA=Not active; assay type: functional, organism-based
[18] = system: Ovis aries; experiment: Antibody stimulation by serum hemagglutininin titer over the titer for the infected placebo-treated control in sheep red blood cells at 100 mg/Kg of dose; value is 512/32; assay type: functional
[19] = system: Ovis aries; experiment: Antibody stimulation by serum hemagglutininin titer over the titer for the infected placebo-treated control in sheep red blood cells at 200 mg/Kg of dose; value is 128/16; assay type: functional
[20] = system: Ovis aries; experiment: Antibody stimulation by serum hemagglutininin titer over the titer for the infected placebo-treated control in sheep red blood cells at 100 mg/Kg of dose; value is 128/16; assay type: functional
[21] = system: Ovis aries; experiment: Antibody stimulation by serum hemagglutininin titer over the titer for the infected placebo-treated control in sheep red blood cells at 200 mg/Kg of dose; value is 64/16; assay type: functional
[22] = system: Ovis aries; experiment: Antibody stimulation by serum hemagglutininin titer over the titer for the infected placebo-treated control in sheep red blood cells at 50 mg/Kg of dose; value is 256/32; assay type: functional
[23] = system: Ovis aries; experiment: Antibody stimulation by serum hemagglutininin titer over the titer for the infected placebo-treated control in sheep red blood cells at 100 mg/Kg of dose; value is 32/16; assay type: functional
[24] = species: Mus musculus; experiment: Percent reduction in spleen weight in mice as compared to infected untreated controls; NA = Not Active; assay type: functional, organism-based; procedure, shortened: as §1
[25] = system: Ovis aries; experiment: Antibody stimulation by serum hemagglutininin titer over the titer for the infected placebo-treated control in sheep red blood cells at 50 mg/Kg of dose; NA = Not Active; assay type: functional, organism-based
[26] = species: Ovis aries; experiment: Antibody stimulation by serum hemagglutininin titer over the titer for the infected placebo-treated control in sheep red blood cells; NA = Not active; assay type: functional, organism-based
[27] = species: Ovis aries; experiment: Antibody stimulation by serum hemagglutininin titer over the titer for the infected placebo-treated control in sheep red blood cells; value is 128/16; assay type: functional
[28] = system: Ovis aries; experiment: Antibody stimulation by serum hemagglutininin titer over the titer for the infected placebo-treated control in sheep red blood cells at 50 mg/Kg of dose; value is 32/16; assay type: functional

**Q.** With `CNCCOc1ccc2cc3ccc(OCCNC)cc3nc2c1.Cl` as the molecule, how does the Antibody stimulation [1] read?
**A.** 128

**Q.** And the Reduction [2]?
**A.** 86%

**Q.** And the Survivors [3]?
**A.** 1

**Q.** Which results are given for `CCNCCCOc1ccc2cc3ccc(OCCCNCC)cc3nc2c1.Cl.O`?
**A.** Reduction [4]: 78%; Antibody stimulation [5]: 32; Survivors [3]: 7

**Q.** For `CC(CCOc1ccc2cc3ccc(OCCC(C)N(C)C)cc3nc2c1)N(C)C` (stereo unspecified), which Survivors [6] is on record?
**A.** 5

**Q.** Which results are given for `CN(C)CCCOc1ccc2cc3ccc(OCCCN(C)C)cc3nc2c1.Cl.O`?
**A.** Reduction [4]: 54%; Antibody stimulation [7]: 16; Survivors [3]: 9

**Q.** Which results are given for `c1cc2cc3ccc(OCCN4CCCC4)cc3nc2cc1OCCN1CCCC1`?
**A.** Antibody stimulation [8]: 64; Reduction [9]: 82%; Survivors [3]: 5

**Q.** With `CCN(CC)CCCOc1ccc2cc3ccc(OCCCN(CC)CC)cc3nc2c1.Cl.O` as the molecule, how does the Antibody stimulation [10] read?
**A.** 128

**Q.** And the Reduction [2]?
**A.** 72%

**Q.** What about the Survivors [3] of the same molecule?
**A.** 13

**Q.** What does the source list for `CCN(CC)CCOc1ccc2cc3cc([N+](=O)[O-])c(OCCN(CC)CC)c(Cl)c3nc2c1Cl`?
**A.** Reduction [4]: 61%; Antibody stimulation [11]: 64; Survivors [3]: 1

**Q.** With `Cl.O.c1cc2cc3ccc(OCCCN4CCCCC4)cc3nc2cc1OCCCN1CCCCC1` as the molecule, how does the Antibody stimulation [12] read?
**A.** 1024

**Q.** What about the Reduction [9] of the same molecule?
**A.** 74%

**Q.** And the Survivors [3]?
**A.** 9

**Q.** `O=P1(N(CCCl)CCCl)NCCCO1` (stereo unspecified) [CYCLOPHOSPHAMIDE ANHYDROUS] was tested. Which Reduction [13] did it give?
**A.** 102%

**Q.** Which Antibody stimulation [14] does the source give for `CCN(CC)CCOc1cc2nc3cc(OCCN(CC)CC)c(C)cc3cc2cc1C.Cl.O` here?
**A.** 256

**Q.** What about the Reduction [2] of the same molecule?
**A.** 21%

**Q.** What about the Survivors [3] of the same molecule?
**A.** 4

**Q.** Which results are given for `Cl.NCCOc1ccc2cc3ccc(OCCN)cc3nc2c1.O`?
**A.** Antibody stimulation [15]: 32; Reduction [2]: 40%; Survivors [3]: 1

**Q.** How did the Survivors [16] turn out when `CCN(CC)CCOc1ccc2c(c1)C(=O)c1cc(OCCN(CC)CC)ccc1-2` [TILORONE] was run?
**A.** 5

**Q.** For `CCC(CO)NCCCOc1ccc2cc3ccc(OCCCNC(CC)CO)cc3nc2c1.Cl.O` (stereo unspecified), which Reduction [2] is on record?
**A.** 74%

**Q.** And the Antibody stimulation [17]?
**A.** inactive

**Q.** Which results are given for `CC(C)NCCOc1ccc2cc3ccc(OCCNC(C)C)cc3nc2c1.Cl`?
**A.** Reduction [4]: 96%; Antibody stimulation [18]: 512; Survivors [3]: 15

**Q.** Which results are given for `CCCCNCCOc1ccc2cc3ccc(OCCNCCCC)cc3nc2c1.Cl.O`?
**A.** Antibody stimulation [19]: 128; Reduction [2]: 92%; Survivors [3]: 7

**Q.** Which Antibody stimulation [20] does the source give for `CCN(CC)CCOc1ccc2cc3ccc(OCCN(CC)CC)c(Cl)c3nc2c1Cl` here?
**A.** 128

**Q.** And the Reduction [9]?
**A.** 86%

**Q.** And the Survivors [3]?
**A.** 7

**Q.** What does the source list for `CCCNCCOc1ccc2cc3ccc(OCCNCCC)cc3nc2c1.Cl.O`?
**A.** Antibody stimulation [21]: 64; Reduction [2]: 101%; Survivors [3]: 10

**Q.** Which results are given for `CCN(CC)CCOc1ccc2cc3ccc(OCCN(CC)CC)c(Br)c3nc2c1Br`?
**A.** Antibody stimulation [8]: 64; Reduction [4]: 92%; Survivors [3]: 6

**Q.** How did the Reduction [4] turn out when `CCCNCCCOc1ccc2cc3ccc(OCCCNCCC)cc3nc2c1.Cl.O` was run?
**A.** 96%

**Q.** And the Survivors [3]?
**A.** 13

**Q.** With `CCN(CC)CCOc1ccc2cc3ccc(OCCN(CC)CC)cc3nc2c1.Cl.O` as the molecule, how does the Reduction [2] read?
**A.** 70%

**Q.** And the Survivors [3]?
**A.** 15

**Q.** What about the Antibody stimulation [22] of the same molecule?
**A.** 256

**Q.** `Cl.c1cc2cc3ccc(OCCN4CCCCC4)cc3nc2cc1OCCN1CCCCC1` was tested. Which Antibody stimulation [20] did it give?
**A.** 128

**Q.** And the Reduction [2]?
**A.** 62%

**Q.** What about the Survivors [3] of the same molecule?
**A.** 5

**Q.** Which Antibody stimulation [15] does the source give for `CNCCCOc1ccc2cc3ccc(OCCCNC)cc3nc2c1.Cl.O` here?
**A.** 32

**Q.** What about the Reduction [2] of the same molecule?
**A.** 18%

**Q.** And the Survivors [3]?
**A.** 8

**Q.** For `Cl.OCCNCCOc1ccc2cc3ccc(OCCNCCO)cc3nc2c1`, which Reduction [9] is on record?
**A.** 35%

**Q.** What about the Survivors [3] of the same molecule?
**A.** 3

**Q.** What about the Antibody stimulation [23] of the same molecule?
**A.** 32

**Q.** How did the Reduction [24] turn out when `CCN(CC)CCOc1ccc2cc3cc([N+](=O)[O-])c(OCCN(CC)CC)c(Br)c3nc2c1Br` was run?
**A.** inactive

**Q.** And the Antibody stimulation [25]?
**A.** inactive

**Q.** What about the Survivors [3] of the same molecule?
**A.** 5

**Q.** How did the Antibody stimulation [15] turn out when `CCNCCOc1ccc2cc3ccc(OCCNCC)cc3nc2c1.Cl.O` was run?
**A.** 32

**Q.** What about the Reduction [2] of the same molecule?
**A.** 89%

**Q.** What about the Survivors [3] of the same molecule?
**A.** 7

**Q.** For `CN(C)CCCCOc1ccc2cc3ccc(OCCCCN(C)C)cc3nc2c1.Cl.O`, which Antibody stimulation [26] is on record?
**A.** inactive

**Q.** What about the Reduction [9] of the same molecule?
**A.** 52%

**Q.** What about the Survivors [3] of the same molecule?
**A.** 2

**Q.** How did the Reduction [9] turn out when `CCN(CC)CCOc1cc([N+](=O)[O-])c2cc3cc([N+](=O)[O-])c(OCCN(CC)CC)c(Cl)c3nc2c1Cl` was run?
**A.** 46%

**Q.** What about the Survivors [3] of the same molecule?
**A.** 3

**Q.** What about the Antibody stimulation [23] of the same molecule?
**A.** 32

**Q.** What does the source list for `CCN(CC)CCOc1ccc2cc3cc(N)c(OCCN(CC)CC)c(Cl)c3nc2c1Cl.Cl.O`?
**A.** Reduction [13]: 55%; Antibody stimulation [27]: 128

**Q.** `CCN(CC)CCOc1ccc2cc3ccc(OCCN(CC)CC)c([N+](=O)[O-])c3nc2c1[N+](=O)[O-]` was tested. Which Antibody stimulation [8] did it give?
**A.** 64

**Q.** And the Reduction [2]?
**A.** 108%

**Q.** And the Survivors [3]?
**A.** 1

**Q.** Which Reduction [9] does the source give for `CN1CCN(CCOc2ccc3cc4ccc(OCCN5CCN(C)CC5)cc4nc3c2)CC1` here?
**A.** 75%

**Q.** And the Survivors [3]?
**A.** 1

**Q.** And the Antibody stimulation [28]?
**A.** 32

From ChEMBL document CHEMBL1122410, “Synthesis of 3,6-bis(aminoalkoxy)acridines and their effect on the immune System” (1983)
